Broadly, the IC50 is the point on the concentration scale where inhibition reaches its midpoint. A low value points to greater potency.

The values that follow come from ChEMBL document CHEMBL1154220, “Inhibitors of aldose reductase and formation of advanced glycation end-products in moutan cortex (Paeonia suffruticosa)” (J Nat Prod, 2009).

Series [1] deals with Aldo-keto reductase family 1 member B1 (Rattus norvegicus, UniProt P07943). The series can be described thus: Inhibition of Sprague-Dawley rat lens aldose reductase by spectrofluorimetry. Format: single protein. In outline:
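Crude enzyme: supernatant of lenses from 8-week-old rats (250-280 g), homogenized in 135 mM Na/K phosphate pH 7.0 with 0.5 mM PMSF and 10 mM 2-mercaptoethanol, spun 14 000 rpm 30 min. NADP converted to fluorophore with NaOH/imidazole at 60 °C for 10 min, read ex 360/em 460 nm. IC50 from dose-response curves, triplicate, mean ± SE.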

A short description of series [2]: Inhibition of advanced glycation end product formation after 14 day in phosphate buffer at pH7.4 by spectrofluorimetry. Format: physicochemical. In outline:
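BSA (10 mg/mL stock) in 50 mM phosphate pH 7.4 with 0.02% sodium azide, plus 0.2 M fructose and glucose, incubated with serially diluted samples at 37 °C for 14 days in screw-cap tubes. Aminoguanidine served as reference. Fluorescence read at ex 350/em 450 nm. IC50 from dose-response curves, triplicate, mean ± SE.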

On to `CCCCO[C@]12C[C@]3(C)OC(O1)[C@]1(COC(=O)c4ccccc4)[C@@H]2C[C@@]31O[C@@H]1O[C@H](CO)[C@@H](O)[C@H](O)[C@H]1O`, for which the figures for the half-inhibitory concentration (IC50) in series [1] and in series [2] were 36.2 µM and 10.8 µM, respectively.

`CO[C@H]1O[C@@]2(C)CC(=O)[C@H]3C[C@]2(O[C@@H]2O[C@H](COC(=O)c4ccccc4)[C@@H](O)[C@H](O)[C@H]2O)[C@]13COC(=O)c1ccccc1`: the IC50 in series [1] was over 50 µM; in series [2], over 500 µM.

Turning to `Cc1cc2c(cc1O)[C@@H](CO)CO2`, the IC50 is over 50 µM in series [1] and 177 µM in series [2].

As for `C[C@@]12C[C@@]3(O)OC(O1)[C@]1(COC(=O)c4ccc(O)cc4)[C@@H]3C[C@@]21O[C@H]1O[C@H](COC(=O)c2ccccc2)[C@@H](O)[C@H](O)[C@H]1O`, the IC50 in series [1] is over 50 µM; in series [2] it was over 500 µM.

As to `C[C@@]12C[C@@]3(O)OC(O1)[C@]1(COC(=O)c4ccc(O)cc4)[C@@H]3C[C@@]21O[C@@H]1O[C@H](COC(=O)c2ccccc2)[C@@H](O)[C@H](O)[C@H]1O`, the IC50 in series [1] was over 50 µM; in series [2], over 500 µM.

With `C=C1CC[C@]2(C(=O)O)CC[C@]3(C)C(=CC[C@@H]4[C@@]5(C)CC[C@H](O)[C@@](C)(CO)[C@@H]5CC[C@]43C)[C@@H]2C1`, the IC50 in series [1] is 28.8 µM; in series [2], over 500 µM.

As for `CO[C@@]12C[C@@H]3C(=O)[C@@](C)(C1)OC(O2)[C@H]3COC(=O)c1ccccc1`, the IC50 in series [1] is over 50 µM; in series [2], over 500 µM.

In turn, `O=C(O)CC1(CC(=O)O)CCCC1` came in with an IC50 in series [1] of 31.8 µM.

Regarding `C[C@@]12C[C@@]3(O)O[C@@H](O1)[C@]1(COC(=O)c4ccccc4)[C@@H]3C[C@]12O[C@@H]1O[C@H](COC(=O)c2ccccc2)[C@@H](O)[C@H](O)[C@H]1O` [BENZOYLPAEONIFLORIN], the IC50 is over 50 µM in series [1] and over 500 µM in series [2].

Turning to `C[C@@]12C[C@@]3(O)O[C@@H](O1)[C@]1(COC(=O)c4ccccc4)[C@@H]3C[C@]12O[C@@H]1O[C@H](COC(=O)c2cc(O)c(O)c(O)c2)[C@@H](O)[C@H](O)[C@H]1O` [GALLOYLPAEONIFLORIN], the figures for the IC50 in series [1] and in series [2] were 44.6 µM and 11.3 µM, respectively.

Turning to `C[C@@]12C[C@@]3(O)OC(O1)[C@]1(COC(=O)c4ccccc4)[C@@H]3C[C@@]21O[C@@H]1O[C@H](COC(=O)c2ccc(O)cc2)[C@@H](O)[C@H](O)[C@H]1O` [NUDANPINOSIDE H], the IC50 was over 50 µM in series [1] and over 500 µM in series [2].

Regarding `C[C@@]12C[C@@]3(O)O[C@@H](O1)[C@]1(COC(=O)c4ccc(O)cc4)[C@H]3C[C@@]12O[C@@H]1O[C@H](CO)[C@@H](O)[C@H](O)[C@H]1O` [OXYPAEONIFLORIN], the IC50 in series [1] was over 50 µM; in series [2], over 500 µM.

As to `C[C@@]12CC(=O)[C@H]3C[C@]1(O)O[C@H](O2)[C@@H]3COC(=O)c1ccccc1` [PAEONIFLORIGENONE], the IC50 in series [1] was over 50 µM; in series [2] it was over 500 µM.

As to `C[C@@]12C[C@@]3(O)O[C@@H](O1)[C@]1(COC(=O)c4ccccc4)[C@H]3C[C@@]12O[C@@H]1O[C@H](CO)[C@@H](O)[C@H](O)[C@H]1O` [PAEONIFLORIN], the results for the IC50 in series [1] and in series [2] were over 50 µM and over 500 µM, respectively.

Take `COc1ccc(C(C)=O)c(O[C@@H]2O[C@H](CO[C@@H]3OC[C@H](O)[C@H](O)[C@H]3O)[C@@H](O)[C@H](O)[C@H]2O)c1` [PAEONOLIDE]: the IC50 is over 50 µM in series [1] and over 500 µM in series [2].

For `COc1ccc(C(C)=O)c(O)c1` [PAEONOL], the IC50 was over 50 µM in series [1] and over 500 µM in series [2].

On to `CC1(C)[C@@H](O)CC[C@]2(C)[C@H]3C=CC4=C(O)C(=O)C(=O)[C@@]4(C)[C@]3(C)CC[C@@H]12` [PALBINONE], for which the IC50 is 11.4 µM in series [1] and over 500 µM in series [2].

`N=C(N)NN` [PIMAGEDINE]: it took 1030 µM to reach half-maximal inhibition in series [2] (IC50).
